The values that follow come from ChEMBL document CHEMBL1137646, “Intracellular metabolism and persistence of the anti-human immunodeficiency virus activity of 2',3'-didehydro-3'-deoxy-4'-ethynylthymidine, a novel thymidine analog” (Antimicrob Agents Chemother, 2007).

For data set [1], the system named is RKO. Description: Drug metabolism in doxycyclin-induced Tet-On gene expressing human RKO cells producing thymidylate kinase assessed as increase in radioactive 2', 3'-didehydro-3'-deoxy-4'-ethynylthymidine diphosphate accumulation at 2 uM after 16 hrs assessed per 10^6 cells by HPLC analysis relative to control. The data set is classed as ADME, cell-based. The gist of the method:
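TMPK Tet-On RKO cells were seeded at 5 x 10^5 per dish with doxycycline at 0, 50 or 3,000 ng/ml for 48 or 72 h, then pulsed for 16 h with 2 µM [5'-3H]4'-Ed4T (478 mCi/mmol). After a cold PBS wash containing 20 µM dipyridamole, cells were extracted with 15% TCA and neutralized with trioctylamine/trichlorotrifluoroethane. Metabolites were quantified by radio-HPLC as pmol/10^6 cells, n=3.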

For data set [2], the system named is Human immunodeficiency virus 1. Description: Antiviral activity against 0.1 MOI HIV1 3B in 24 hrs pretreated human TZM-b1 cells infected 0 hr post drug removal assessed as inhibition of viral replication at 2 uM measured 24 hrs postinfection by luciferase assay. The data set is classed as functional. As to conditions: Human immunodeficiency virus 1, 3B. The gist of the method:
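TZM-bl cells were plated in phenol red-free RPMI 1640, allowed to adhere 15–18 h at 37°C, then exposed to a range of drug concentrations for 24 h. Medium was changed to remove extracellular drug, and cells were infected with HIV-1 IIIB (MOI 0.1) at 0, 24 or 48 h after removal. Luciferase was read 24 h post-infection with uninfected-cell background subtracted, in quintuple wells, and expressed relative to no-drug wells.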

For data set [3], the system named is Human immunodeficiency virus 1. Nature of the data set: Antiviral activity against 0.1 MOI HIV1 3B in 24 hrs pretreated human TZM-b1 cells infected 24 hrs post drug removal assessed as inhibition of viral replication at 1 to 6 uM measured 24 hrs postinfection by luciferase assay.
Data set [4] has as its system Human immunodeficiency virus 1. Description: Antiviral activity against 0.1 MOI HIV1 3B infected in human TZM-b1 cells assessed as inhibition of viral replication at 2 uM after 24 hrs by luciferase assay. The data set is classed as functional. The settings on record: Human immunodeficiency virus 1, 3B, TZM-b1, 24 h. The gist of the method: (§1)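 TZM-bl cells in phenol red-free RPMI 1640 were infected with HIV-1 IIIB (MOI 0.1) at the time of adding drug at various concentrations, and drug and virus stayed together for 24 h. Lysate luciferase was measured with uninfected background subtracted, in quintuple wells. Inhibition was the mean signal relative to drug-free infected cells.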

For data set [5], the system named is Human immunodeficiency virus 1. Description: Antiviral activity against 0.1 MOI HIV1 3B infected in human TZM-b1 cells assessed as inhibition of viral replication at 6 uM after 24 hrs by luciferase assay. The data set is classed as functional. The settings on record: Human immunodeficiency virus 1, 3B, TZM-b1, 24 h. An outline of the steps:
as §1

The subject of data set [6] is RKO. Nature of the data set: Drug metabolism in doxycyclin-induced Tet-On gene expressing human RKO cells producing 3-phosphoglycerate kinase assessed as radioactive 2', 3'-didehydro-3'-deoxy-4'-ethynylthymidine triphosphate accumulation after 16 hrs assessed per 10^6 cells by HPLC analysis. The data set is classed as ADME, cell-based. The gist of the method:
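Tet-On PGK RKO cells (5 x 10^5 per dish) were induced with doxycycline at 0, 50 or 100 ng/ml for 48 or 72 h, then given 2 µM [5'-3H]4'-Ed4T (478 mCi/mmol) for 16 h. Cells were washed in cold PBS with 20 µM dipyridamole and extracted with 15% TCA. Neutralized extracts went through SAX-HPLC with radiometric detection, expressed as pmol/10^6 cells, mean of three experiments.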

Data set [7] has as its system CCRF-CEM. Description: Drug metabolism in human CEM cells assessed as radioactive stavudine diphosphate accumulation at 2 uM assessed per 10^6 cells. The data set is classed as ADME, cell-based. The settings on record: TDE = time-dependent effect. An outline of the steps: (§2)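 CEM cells (2 x 10^7/ml) in RPMI 1640 with 10% dialyzed FBS were incubated at 37°C with 2 µM [3H]analog (75 mCi/mmol) and harvested at 2, 4, 8, 12, 16 and 24 h. Cells were washed in ice-cold PBS with 20 µM dipyridamole and extracted with 15% TCA. Neutralized extracts were separated on a Partisil SAX column with an H2O to 300 mM potassium phosphate gradient and radiometric detection, reported as pmol/10^6 cells, mean ± SD of three experiments.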

Data set [8] deals with CCRF-CEM. Nature of the data set: Drug metabolism in human CEM cells assessed as radioactive 2', 3'-didehydro-3'-deoxy-4'-ethynylthymidine monophosphate accumulation at 2 uM assessed per 10^6 cells. The class given is ADME, cell-based. The settings on record: TDE = time-dependent effect. An outline of the steps: as §2

As usually defined, the inhibition is the change of the read-out against control, counted positive when it falls.

Calls of active or inactive are those of the source. The rule behind the calls is not given here.

`C#C[C@@]1(CO)C=C[C@H](n2cc(C)c(=O)[nH]c2=O)O1` [CENSAVUDINE]: in the data set on RKO [1], the “fold change (FC)” value came to 3. Besides, the inhibition at 2 µM in data set [2] and in data set [4] was 50% each time. In data set [3], the inhibition entry is “Active”. In data set [5], the inhibition at 6 µM came out at 50%. Moreover, the Activity entry in the data set on RKO [6] was “Dose-dependent effect”; with CCRF-CEM [7], “tde”; with CCRF-CEM [8], “tde”.
